Values after ≈ are worked out from the molar mass of the structure shown.
Key:
Assay type in all cases: functional
[1] = tested on: Escherichia coli; test: Antimicrobial activity against Escherichia coli DSM 682 after 48 hr by agar dilution method; settings: DSM 682, 48 h
Method in brief: (§1)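 Agar dilution on standard plate count agar: 0.5 mL of a 2-fold serial dilution of sample mixed into 9.5 mL medium, poured into Petri dishes, organism streaked on the surface. Incubated at 28 °C (36 and 48 h). MIC is the lowest tested concentration with no visible growth.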

[2] = tested on: Escherichia coli; test: Antimicrobial activity against Escherichia coli ATCC 35346 after 48 hr by agar dilution method; settings: ATCC 35346, 48 h; method in brief: as §1
[3] = tested on: Stutzerimonas stutzeri; test: Antimicrobial activity against Pseudomonas stutzeri ATCC 962 after 48 hr by agar dilution method; settings: ATCC 962, 48 h; method in brief: as §1
[4] = tested on: Pseudomonas aeruginosa; test: Antimicrobial activity against Pseudomonas aeruginosa DSM 1117 after 48 hr by agar dilution method; settings: DSM 1117, 48 h; method in brief: as §1
[5] = tested on: Limosilactobacillus fermentum; test: Antimicrobial activity against Lactobacillus fermentum DSM 20052 after 48 hr by agar dilution method; settings: DSM 20052, 48 h; method in brief: as §1
[6] = tested on: Lacticaseibacillus casei; test: Antimicrobial activity against Lactobacillus casei DSM 20011 after 48 hr by agar dilution method; settings: DSM 20011, 48 h; method in brief: as §1
[7] = tested on: Lactiplantibacillus plantarum; test: Antimicrobial activity against Lactobacillus plantarum DSM 20174 after 48 hr by agar dilution method; settings: DSM 20174, 48 h; method in brief: as §1
[8] = tested on: Lacticaseibacillus rhamnosus; test: Antimicrobial activity against Lactobacillus rhamnosus DSM 20021 after 48 hr by agar dilution method; settings: DSM 20021, 48 h; method in brief: as §1
[9] = tested on: Bacillus cereus; test: Antimicrobial activity against Bacillus cereus DSM 345 after 48 hr by agar dilution method; settings: DSM 345, 48 h; method in brief: as §1
[10] = tested on: Micrococcus luteus; test: Antimicrobial activity against Micrococcus luteus DSM 348 after 48 hr by agar dilution method; settings: DSM 348, 48 h; method in brief: as §1
[11] = tested on: Staphylococcus aureus; test: Antimicrobial activity against Staphylococcus aureus subsp. aureus DSM 346 after 48 hr by agar dilution method; settings: DSM 346, 48 h; method in brief: as §1
[12] = tested on: Staphylococcus epidermidis; test: Antimicrobial activity against Staphylococcus epidermidis DSM 1798 after 48 hr by agar dilution method; settings: DSM 1798, 48 h; method in brief: as §1
[13] = tested on: Bacillus licheniformis; test: Antimicrobial activity against Bacillus licheniformis DSM 13=ATCC 14580 after 48 hr by agar dilution method; settings: DSM 13 = ATCC 14580, 48 h; method in brief: as §1
[14] = tested on: Bacillus subtilis; test: Antimicrobial activity against Bacillus subtilis DSM 345 after 48 hr by agar dilution method; settings: DSM 345, 48 h; method in brief: as §1
[15] = tested on: Rhizopus arrhizus; test: Antimicrobial activity against Rhizopus oryzae ATCC 56536 after 48 hr by agar dilution method; settings: ATCC 56536, 48 h
Method in brief: (§2)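 Fungi tested by agar dilution in malt agar. Serial 2-fold sample dilutions (0.5 mL) were mixed with 9.5 mL medium and plated, then streaked with the organism. Incubation at 28 °C for 36 and 48 h. MIC is the lowest tested concentration without growth.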

[16] = tested on: Trichoderma viride; test: Antimicrobial activity against Hypocrea rufa ATCC 28020 after 48 hr by agar dilution method; settings: ATCC 28020, 48 h; method in brief: as §2
[17] = tested on: Setophoma terrestris; test: Antimicrobial activity against Setophoma terrestris ATCC 11321 after 48 hr by agar dilution method; settings: ATCC 11321, 48 h; method in brief: as §2
[18] = tested on: Penicillium expansum; test: Antimicrobial activity against Penicillium expansum ATCC 7861 after 48 hr by agar dilution method; settings: ATCC 7861, 48 h; method in brief: as §2
[19] = tested on: Enterococcus faecalis; test: Antimicrobial activity against Enterococcus faecalis DSM 2570 after 48 hr by agar dilution method; settings: DSM 2570, 48 h; method in brief: as §1

| MIC [1] [µg/mL] | MIC [2] [µg/mL] | MIC [3] [µg/mL] | MIC [4] [µg/mL] | MIC [5] [µg/mL] | MIC [6] [µg/mL] | MIC [8] [µg/mL] | MIC [9] [µg/mL] | MIC [10] [µg/mL] | MIC [11] [µg/mL] | MIC [12] [µg/mL] | MIC [13] [µg/mL] | MIC [14] [µg/mL] | MIC [15] [µg/mL] | MIC [16] [µg/mL] | MIC [17] [µg/mL] | MIC [18] [µg/mL] | MIC [19] [µg/mL] | SMILES | MIC [7] [µg/mL] |
| --- | --- | --- | --- | --- | --- | --- | --- | --- | --- | --- | --- | --- | --- | --- | --- | --- | --- | --- | --- |
| 1000 (≈ 726 µM) | 1000 (≈ 726 µM) | > 1000 | > 1000 | 1000 (≈ 726 µM) | 1000 (≈ 726 µM) | 1000 (≈ 726 µM) | 1000 (≈ 726 µM) | > 1000 | > 1000 | > 1000 | > 1000 | > 1000 | 1000 (≈ 726 µM) | > 1000 | 1000 (≈ 726 µM) | > 1000 | > 1000 | C[C@H](CCC1(O)O[C@H]2C[C@H]3[C@@H]4CC[C@H]5C[C@@H](O[C@@H]6O[C@H](CO)[C@H](O[C@@H]7O[C@H](CO)[C@@H](O)[C@H](O[C@@H]8OC[C@@H](O)[C@H](O)[C@H]8O)[C@H]7O[C@@H]7O[C@H](CO)[C@@H](O)[C@H](O[C@@H]8O[C@H](CO)[C@@H](O)[C@H](O)[C@H]8O)[C@H]7O)[C@H](O)[C@H]6O)CC[C@]5(C)[C@H]4CC[C@]3(C)[C@H]2[C@@H]1C)CO[C@@H]1O[C@H](CO)[C@@H](O)[C@H](O)[C@H]1O (some centres not stated) [CAPSICOSIDE D] | 1000 (≈ 726 µM) |
| 1000 (≈ 710 µM) | 1000 (≈ 710 µM) | > 1000 | > 1000 | 1000 (≈ 710 µM) | 1000 (≈ 710 µM) | 1000 (≈ 710 µM) | 1000 (≈ 710 µM) | > 1000 | > 1000 | > 1000 | > 1000 | > 1000 | 1000 (≈ 710 µM) | 1000 (≈ 710 µM) | 1000 (≈ 710 µM) | 1000 (≈ 710 µM) | > 1000 | C[C@H](CCC1(O)O[C@H]2C[C@H]3[C@@H]4CC[C@H]5C[C@@H](O[C@@H]6O[C@H](CO)[C@H](O[C@@H]7O[C@H](CO)[C@@H](O)[C@H](O[C@@H]8O[C@H](CO)[C@@H](O)[C@H](O)[C@H]8O)[C@H]7O[C@@H]7O[C@H](CO)[C@@H](O)[C@H](O[C@@H]8O[C@H](CO)[C@@H](O)[C@H](O)[C@H]8O)[C@H]7O)[C@H](O)[C@H]6O)CC[C@]5(C)[C@H]4CC[C@]3(C)[C@H]2[C@@H]1C)CO[C@@H]1O[C@H](CO)[C@@H](O)[C@H](O)[C@H]1O (some centres not stated) [CAPSICOSIDE G] | 1000 (≈ 710 µM) |
| 1000 (≈ 711 µM) | 1000 (≈ 711 µM) | > 1000 | > 1000 | 1000 (≈ 711 µM) | 1000 (≈ 711 µM) | 1000 (≈ 711 µM) | 1000 (≈ 711 µM) | > 1000 | > 1000 | > 1000 | > 1000 | > 1000 |  |  |  |  | > 1000 | CC1=C(CC[C@@H](C)CO[C@@H]2O[C@H](CO)[C@@H](O)[C@H](O)[C@H]2O)O[C@H]2C[C@H]3[C@@H]4CC[C@H]5C[C@@H](O[C@@H]6O[C@H](CO)[C@H](O[C@@H]7O[C@H](CO)[C@@H](O)[C@H](O[C@@H]8O[C@H](CO)[C@@H](O)[C@H](O)[C@H]8O)[C@H]7O[C@@H]7O[C@H](CO)[C@@H](O)[C@H](O[C@@H]8O[C@H](CO)[C@@H](O)[C@H](O)[C@H]8O)[C@H]7O)[C@H](O)[C@H]6O)[C@H](O)C[C@]5(C)[C@H]4CC[C@]3(C)[C@@H]12 [Capsicoside F] | 1000 (≈ 711 µM) |

| SMILES | MIC [1] [µg/mL] | MIC [2] [µg/mL] | MIC [3] [µg/mL] | MIC [4] [µg/mL] | MIC [5] [µg/mL] | MIC [6] [µg/mL] | MIC [8] [µg/mL] | MIC [9] [µg/mL] | MIC [10] [µg/mL] | MIC [11] [µg/mL] | MIC [12] [µg/mL] | MIC [13] [µg/mL] | MIC [14] [µg/mL] | MIC [15] [µg/mL] | MIC [16] [µg/mL] | MIC [17] [µg/mL] | MIC [18] [µg/mL] | MIC [19] [µg/mL] | MIC [7] [µg/mL] |
| --- | --- | --- | --- | --- | --- | --- | --- | --- | --- | --- | --- | --- | --- | --- | --- | --- | --- | --- | --- |
| C[C@H](CCC1(O)O[C@H]2C[C@H]3[C@@H]4CC[C@H]5C[C@@H](O[C@@H]6O[C@H](CO)[C@H](O[C@@H]7O[C@H](CO)[C@@H](O)[C@H](O[C@@H]8OC[C@@H](O)[C@H](O)[C@H]8O)[C@H]7O[C@@H]7O[C@H](CO)[C@@H](O)[C@H](O)[C@H]7O)[C@H](O)[C@H]6O)CC[C@]5(C)[C@H]4CC[C@]3(C)[C@H]2[C@@H]1C)CO[C@@H]1O[C@H](CO)[C@@H](O)[C@H](O)[C@H]1O (some centres not stated) [TIMOSAPONIN I2] | 1000 (≈ 823 µM) | 1000 (≈ 823 µM) | > 1000 | > 1000 | 1000 (≈ 823 µM) | 1000 (≈ 823 µM) | 1000 (≈ 823 µM) | 1000 (≈ 823 µM) | > 1000 | > 1000 | > 1000 | > 1000 | > 1000 | 1000 (≈ 823 µM) | > 1000 | 1000 (≈ 823 µM) | > 1000 | > 1000 | 1000 (≈ 823 µM) |

Source: ChEMBL document CHEMBL3044709, “Antimicrobial furostanol saponins from the seeds of Capsicum annuum L. var. acuminatum” (2002)
